Only some compounds are listed: those with a hit (about 1.4% of all), similar ones and a draw of the others.
Diaph inh CS = inhibits diaphorase or chemically oxidizes, flagging diaphorase assay artifacts. diaphorase resazurin-to-resorufin fluorescence, NADH, 16 min; bacterial (C. kluyveri) enzyme, not human. inhibition, % at 20 µM. 190,000 tested, 0.69% active;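 active = primary screen inhibition at 20 µM above a set limit, cut at about 50% in these data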;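 also: plate controls were DMSO with full reaction for no effect and wells lacking NADH for full effect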
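Assay system: diaphorase enzyme from Clostridium kluyveri; Input: enzyme working solution with 0.14 U/mL diaphorase; Timing: 16 min at room temperature; Technique: resorufin fluorescence, excitation 544 nm, emission 590 nm; Benchmarks: positive control minus NADH, DMSO neutral control.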
CTSL1 counter = blocks F. hepatica cathepsin L1 in PFM18AAP counter-screen; recombinant F. hepatica cathepsin L1, Z-Leu-Arg-MCA fluorescence; inhibition, % at 5.96 µM; 300,000 tested, 0.49% active;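 active = inhibition above the mean of all tested compounds plus 3 SD, set per screening campaign, cut at about 17% in these data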;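 also: 0% = plate median of test compound wells and 100% = 1 µM Z-Phe-Ala-diazomethylketone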
ATG4B inhibitor = inhibitors of human ATG4B cysteine protease; 340,000 tested, 0.51% active; AID 504462; ATG4B cleavage of LC3-PLA2, NBD-HPC fluorescence, 1 h; Q9Y4P1; inhibition, % at 8.33 µM; in the data active = inhibition above about 40%
Target sequence (Q9Y4P1 whole entry, looked up): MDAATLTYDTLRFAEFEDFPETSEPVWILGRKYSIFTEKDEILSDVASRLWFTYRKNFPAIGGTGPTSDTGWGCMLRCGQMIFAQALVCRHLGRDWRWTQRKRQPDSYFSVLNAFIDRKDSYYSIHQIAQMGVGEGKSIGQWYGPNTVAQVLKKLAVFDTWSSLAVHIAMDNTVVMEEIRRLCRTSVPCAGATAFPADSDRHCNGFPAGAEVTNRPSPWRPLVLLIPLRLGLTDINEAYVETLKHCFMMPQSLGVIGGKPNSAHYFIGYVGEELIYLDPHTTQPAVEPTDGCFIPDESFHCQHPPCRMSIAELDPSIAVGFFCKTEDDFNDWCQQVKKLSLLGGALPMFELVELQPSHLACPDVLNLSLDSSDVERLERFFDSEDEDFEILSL
Diaphorase act = activates diaphorase or chemically reduces, flagging diaphorase assay artifacts. activation factor at 20 µM. 190,000 tested, 0.005% active. Diaphorase/resazurin coupled assay, resorufin fluorescence, 16 min; hits give high values; 1 = vehicle wells, 0 = NADH-free wells;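 active = diaphorase activity raised at least twofold by the compound at 20 µM; inactive = activation factor below 2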
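test system = bacterial diaphorase enzyme (C. kluyveri) | quantity = enzyme 0.07 U/mL final | reagent = NADH substrate 0.114 mM plus resazurin dye 0.1 mM, final | incubation = 16 min enzyme reaction, ambient temperature | buffer or medium = HEPES pH 7.4 buffer with MgCl2 and Tween 20 | signal = fluorescence of resorufin, 544 nm excitation, 590 nm emission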
HKDC1 inh = blocks human hexokinase HKDC1 activity | AID 493160 | recombinant HKDC1, G6PDH/diaphorase resazurin coupled fluorescence | inhibition, % at 20 µM | Q2TB90 | 340,000 tested, 0.16% active;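 active = inhibition above about 35% when tested at 20 µM, limit read from the data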;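 also: plate controls were DMSO wells with enzyme for no effect and DMSO wells lacking enzyme for full effect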
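Assay system: recombinant HKDC1 hexokinase; detection: coupled resazurin fluorescence, excitation 525 nm, emission 613 nm; benchmarks: DMSO-plus-enzyme-mix negative control, buffer-substituted positive control; compound dosing: single 20 µM dose; schedule: 90 min at room temperature in dark; also added: glucose plus 1 mM ATP as hexokinase substrates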
HKDC1 act conf = HKDC1 (human) activation, single-dose confirmed; shares compounds with HKDC1 inh; recombinant HKDC1, G6PDH/diaphorase resazurin fluorescence; hits give low values; inhibition, % at 20 µM; 740 tested, 14% active;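 active = inhibition at or below a set negative limit, negative inhibition meaning the enzyme was activated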
ATG4B confirm = ATG4B (human) inhibition, single-dose confirmed. shares compounds with ATG4B inhibitor. ATG4B protease fluorescent substrate cleavage assay. inhibition, % at 8.33 µM. 320 tested, 92% active; in the data active = inhibition above about 39%
PLA2 counter = PLA2 (human) inhibition in ATG4B counter-screen. shares compounds with ATG4B inhibitor. purified PLA2, NBD-C6-HPC fluorescence, 45 min. inhibition, % at 8.33 µM. 1,600 tested, 66% active; in the data active = inhibition above about 50%
* hit, by the source's call; x = not tested or not shown.

SMILES	Diaph inh CS	CTSL1 counter	ATG4B inhibitor	Diaphorase act	HKDC1 inh	PLA2 counter	others
Cc1nc2c(=O)n(C)c(=O)nc-2n(C)n1	34	112*	82*	0.7	18	-9	ATG4B confirm=25
CCCCn1c(O)c(/C(CC)=N/N2CCCCC2c2cccnc2)c(=O)[nH]c1=S (stereo not given)	24	-1	13	0.8	-2	x
CNC(=O)Oc1ccccc1C1CCCCC1	x	x	5	x	-4	x
CC1c2ccccc2-n2nncc2CN1C (stereo not given)	x	x	2	x	-6	x
CC12C=CC(=O)C=C1CCC1C2C(O)CC2(C)C1CCC2(C)O (stereo not given)	x	x	-3	x	-6	x
COc1ccc(OC)c(N2C(=O)/C(=C/c3ccco3)C(=O)NC2=S)c1	x	6	87*	x	82*	x	HKDC1 act conf=77
C[C@]12CCC3C(CC[C@@H]4[C@H]5O[C@H]5CC[C@]34C)C1CC[C@@H]2O (stereo not given in full)	x	x	0	x	11	x
Clc1ccc(C(c2ccc(Cl)cc2)n2cc[n+](CC(OCc3ccc(Cl)cc3Cl)c3ccc(Cl)cc3Cl)c2)cc1 (stereo not given)	x	3	45*	x	1	90*
COc1cc(/C=C/c2nc3ccccc3c(=O)n2-c2ccc(O)cc2)ccc1O	x	2	-25	x	6	x
NC(N)=N/N=C/c1ccc(N(c2ccccc2)c2ccccc2)cc1	x	3	53*	x	0	66*
CCOP(=O)(NC(C)C)Oc1ccc(SC)c(C)c1 (stereo not given)	x	x	-18	x	-2	x
COc1ccc(/C=N\N=C(N)N)cc1	16	2	-10	0.8	-8	x
CC(C)(O)/C=C/C(=O)C(C)(O)C1C(O)CC2(C)C3CC=C4C(C=C(O)C(=O)C4(C)C)C3(C)C(=O)CC12C (stereo not given)	x	x	-7	x	5	x
COc1ccc(-n2c(/C=C/c3ccc(O)c(O)c3)nc3ccccc3c2=O)cc1	x	2	49*	x	10	52*
CC1(C(=O)O)CC12c1ccccc1-c1ccccc12 (stereo not given)	x	x	-3	x	-2	x
Cc1cc(/C=C2\C(=O)NC(=O)N(c3ccc(Cl)cc3)C2=O)c(C)n1-c1sc2c(c1C#N)CCCC2	32	-2	43*	0.7	69*	19	HKDC1 act conf=56;ATG4B confirm=63*
NC1CCc2cc(O)c(O)cc2C1 (stereo not given)	x	9	5	x	-1	x
C/C(=N\N1CCCCC1c1cccnc1)c1c(O)n(C2CCCCC2)c(=S)[nH]c1=O (stereo not given)	20	8	43*	0.8	-4	37
Oc1c(Br)c(Br)c(Br)c(Br)c1Br	x	x	60*	x	16	62*
O=c1c2ccccc2nc(/C=C/c2ccccc2F)n1-c1ccccc1O	x	-2	62*	x	1	70*
O=C1C(=O)c2ccccc2-c2ccccc21	24	110*	85*	0.8	31	-5	ATG4B confirm=27
CC[C@@H](CO)NC(=O)[C@@H]1C=C2c3cccc4[nH]cc(c34)C[C@H]2N(C)C1	x	x	-2	x	-2	x
COC(=O)C1=C(c2ccc(F)cc2OCc2ccccc2)C[C@@H]2CC[C@H]1N2C(=O)NCc1ccccc1Br	x	x	64*	x	1	79*
CCc1ccc(-c2nn(Cc3ccccc3)cc2C=O)cc1	16	-3	68*	0.8	-6	83*

High-throughput results as filed in PubChem.
